# Assay results taken from ChEMBL document CHEMBL4665656, “Toxicity, bioactivity, release of HS in vivo and pharmaco-kinetics of HS-donors with thiophosphamide structure” (Eur J Med Chem, 2019).
# How the values were obtained:
# [1] = Toxicity in zebra fish assessed as decrease in hatching rate at <=20 uM measured after 120 hpf by microscopic analysis relative control; set-up: species or system Danio rerio; scale not given: the % may be the effect or the level left; conditions: zebrafish, 5 µM
# [2] = Toxicity in Wistar rat assessed as effect on RBC level at 0.01 mmol/kg, ip, administered daily for 14 days (reference value: […]); conditions: in vivo, 336 h, time 14 day
# [3] = Drug metabolism in Wistar rat liver homogenate assessed as metabolite 3b retention time incubated for 36 hrs by LC-MS analysis; type: ADME, tissue-based; conditions: tissue homogenate
# [4] = Toxicity in Wistar rat assessed as large and inflamed nucleus in spleen at 0.01 mmol/kg, ip administered for 14 days; type: organism-based; conditions: in vivo, 336 h, time 14 day
# In short: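 Wistar rats (6/group) dosed ip daily for 14 days with compound in 10% DMSO; vehicle controls received 10% DMSO. Liver, kidney and spleen were fixed in 4% glutaraldehyde, sectioned, H-E stained and examined microscopically.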
# [5] = Induction of H2S generation assessed as half life at 150 uM incubated at 22 degC and pH 1.2 by fluorescence spectrophotometry; type: functional
# In short: (§1)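 Donor at 150 µM final, mixed with 200 µM sulfonyl-azide fluorescent probe in buffer/acetonitrile (1:9) at set pH. Cuvette held in a water bath at 22 °C or 37 °C, with fluorescence read three times at intervals. H2S was quantified from a Na2S standard curve (0–200 µM, probe 200 µM).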
# [6] = Induction of H2S generation assessed as half life at 150 uM incubated at 22 degC and pH 8 by fluorescence spectrophotometry; type: functional; in short: as §1
# HepG2 = test: Cytotoxicity in human HePG2 cells assessed as growth inhibition incubated for 24 hrs by MTT assay; type: functional, cell-based; conditions: HepG2, 24 h
# In short: (§2)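 Cells were grown in RPMI 1640 with 10% FBS at 37 °C and 10% CO2, seeded at 6×10^3 cells/well. Exposure was 24 h, with viability by MTT, in triplicate cultures. IC50 was reported as mean ± SD.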
# [7] = Cytotoxicity against rat H9C2 cells assessed as cell viability at 100 uM measured after 24 hrs by MTT assay; type: cell-based; conditions: read-out: Activity
# MCF7 = test: Cytotoxicity in human MCF-7 cells assessed as growth inhibition incubated for 24 hrs by MTT assay; type: functional, cell-based; conditions: MCF7, 24 h; in short: as §2
# [8] = Toxicity in zebra fish embryo assessed as decrease in spontaneous movement at 5 uM measured after 24 hpf by microscopic analysis; set-up: species or system Danio rerio; conditions: zebrafish
# In short: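 Normal AB embryos were exposed to compound or DMF vehicle (1:1000) from 4 to 24 hpf. Ten embryos per group were chosen at random. Spontaneous movement was recorded for 5 min under a stereoscopic dissecting microscope and expressed as frequency per min. Values are mean ±SD of three independent experiments.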
# [9] = Acute toxicity in juvenile zebrafish assessed as decrease in locomotor activity measured as swimming distance at 10 uM measured at 144 hpf; set-up: species or system Danio rerio; conditions: in vivo, dose […]
# In short: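 Wild-type AB zebrafish bred at 28 °C on a 14 h/10 h light cycle; normally developing embryos were selected at 4 hpf. Total swimming distance of juveniles was recorded over 5 min under visible light. DMF (1:1000) was the vehicle control, n = 100, three independent experiments, mean ± SD.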
# [10] = Induction of H2S generation assessed as half life at 150 uM incubated at 37 degC and pH 8 by fluorescence spectrophotometry; type: functional; in short: as §1
# [11] = Toxicity in Wistar rat assessed as effect on platelet level at 0.01 mmol/kg, ip, administered daily for 14 days (reference value: 8.57 10^9/L); conditions: in vivo, 336 h, time 14 day
# RAW264.7 = test: Anti-inflammatory activity in mouse RAW264.7 cells assessed as inhibition of LPS-induced NO production preincubated for 4 hr followed by LPS addition and measured after 24 hrs relative to control; type: functional, cell-based; conditions: dose 100.0 µM, time 28.0 hrs
# In short: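 RAW264.7 cells exposed to LPS 1 µg/mL with compound (20 and 100 µM) for 24 h. Nitrite in medium measured by Griess reagent, […], against a sodium nitrite standard curve (0–100 µM). Four parallel groups, mean ± SD.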
# HT-29 = test: Cytotoxicity in human HT-29 cells assessed as growth inhibition incubated for 24 hrs by MTT assay; type: functional, cell-based; conditions: HT-29, 24 h; in short: as §2
# [12] = Induction of H2S generation assessed as Cmax at 150 uM incubated at 22 degC and pH 1.2 by fluorescence spectrophotometry; type: functional; in short: as §1
# H9c2 = test: Cardioprotective activity against H2O2- induced toxicity in rat H9c2 cells assessed as increase in survival rate at 50 uM incubated for 8 hrs co-treated with 200 uM H2O2 measured after 24 hrs by MTT assay relative to control; type: functional
# In short: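 H9c2 cardiomyocytes injured with H2O2 (50, 200 or 400 µM) for 8 h together with compound (10–100 µM). Survival rate measured against the H2O2 model group. Six independent experiments, mean ± sd.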
# [13] = Induction of H2S generation assessed as half life at 150 uM incubated at 37 degC and pH 5 by fluorescence spectrophotometry; type: functional; in short: as §1
# [14] = Induction of H2S generation assessed as Cmax at 150 uM incubated at 37 degC and pH 1.2 by fluorescence spectrophotometry; type: functional; in short: as §1
# [15] = Induction of H2S generation assessed as Cmax at 150 uM incubated at 22 degC and pH 8 by fluorescence spectrophotometry; type: functional; in short: as §1
# [16] = Induction of H2S generation assessed as half life at 150 uM incubated at 37 degC and pH 1.2 by fluorescence spectrophotometry; type: functional; in short: as §1
# [17] = Toxicity in Wistar rat assessed as effect on hemoglobin level at 0.01 mmol/kg, ip, administered daily for 14 days (reference value: 98 g/l); conditions: in vivo, 336 h, time 14 day
# [18] = Toxicity in zebra fish assessed as survival rate at 0.5 uM measured after 120 hpf by microscopic analysis; set-up: species or system Danio rerio; conditions: zebrafish
# In short: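 Wild-type AB zebrafish embryos were checked at 4 hpf, and normally developed ones were used. There were 100 embryos per group, split into three replicates, one per well in 200 µL solution under sealing film. Mortality was recorded at 24–168 hpf. Vehicle control was DMF diluted 1:1000. Values are mean ±SD of three independent experiments.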
# WI-38 = test: Cytotoxicity in human W138 cells assessed as growth inhibition incubated for 24 hrs by MTT assay; type: cell-based; conditions: WI-38, 24 h; in short: as §2
# [19] = Toxicity in zebra fish assessed as hatching rate at 0.5 uM measured after 120 hpf by microscopic analysis; set-up: species or system Danio rerio; conditions: zebrafish
# [20] = Induction of H2S generation assessed as half life at 150 uM incubated at 22 degC and pH 5 by fluorescence spectrophotometry; type: functional; in short: as §1
# [21] = Induction of H2S generation assessed as Cmax at 150 uM incubated at 22 degC and pH 7.4 by fluorescence spectrophotometry; type: functional; in short: as §1
# HeLa = test: Cytotoxicity in human HeLa cells assessed as growth inhibition incubated for 24 hrs by MTT assay; type: functional, cell-based; in short: as §2
# [22] = Induction of H2S generation assessed as Cmax Induction of H2S generation assessed as Cmax at 150 uM incubated at 37 degC and pH 8 by fluorescence spectrophotometry; type: functional; in short: as §1
# A549 = test: Cytotoxicity in human A549 cells assessed as growth inhibition incubated for 24 hrs by MTT assay; type: functional, cell-based; conditions: A549, 24 h; in short: as §2
# [23] = Induction of H2S generation assessed as Cmax at 150 uM incubated at 22 degC and pH 5 by fluorescence spectrophotometry; type: functional; in short: as §1
Structure (SMILES),Activity [1],Activity [2],Retention_time [3],Activity [4],T1/2 [5],T1/2 [6],IC50 (HepG2),"viability at 24 h, 100 µM [7]",IC50 (MCF7),Activity [8],Activity [9],T1/2 [10],Activity [11],Activity (RAW264.7),IC50 (HT-29),Cmax [12],Activity (H9c2),T1/2 [13],Cmax [14],Cmax [15],further results
O=C([O-])[C@H](Cc1cc2ccccc2[nH]1)NP([O-])(=S)c1ccccc1.[Li+].[Li+] (some centres not stated),50%,5.98 10^12/L,7.9 min,Toxic,2.97 min,8.54 min,315 µM,> 90%,838 µM,Toxic,216 mm,7.85 min,530 10^9/L,Dose-dependent effect,742 µM,118 µM,30.1%,2.9 min,124 µM,118 µM,T1/2 [16]: 1.51 min; Activity [17]: 168 g/L; Activity [18]: Non-Toxic; IC50 (WI-38): 724 µM; Activity [19]: Non-Toxic; T1/2 [20]: 3.53 min; Cmax [21]: 117 µM; IC50 (HeLa): 712 µM; Cmax [22]: 124 µM; IC50 (A549): 433 µM; Cmax [23]: 117 µM
S=P1(c2ccccc2)NCCCO1 (configuration not stated),50%,8.42 10^12/L,8.63 min,Toxic,35 min,35.1 min,629 µM,> 90%,752 µM,Toxic,257 mm,34.9 min,628 10^9/L,Dose-dependent effect,1050 µM,25 µM,13.9%,36.6 min,34.8 µM,25.6 µM,T1/2 [16]: 35.4 min; Activity [17]: 190 g/L; Activity [18]: Non-Toxic; IC50 (WI-38): 720 µM; Activity [19]: Non-Toxic; T1/2 [20]: 34.1 min; Cmax [21]: 25.1 µM; IC50 (HeLa): 826 µM; Cmax [22]: 35.1 µM; IC50 (A549): 886 µM; Cmax [23]: 24.9 µM
